Reference: ChEMBL document CHEMBL1138153, “N-substituted 4beta-methyl-5-(3-hydroxyphenyl)-7alpha-amidomorphans are potent, selective kappa opioid receptor antagonists” (J Med Chem, 2006)

Tests used:
[1] = target: Mu-type opioid receptor (Homo sapiens) (UniProt P35372); test: Inhibition of DAMGO stimulated [35S]GTP-gamma-S binding to cloned human mu opioid receptor expressed in CHO cells; assay type: functional, cell-based
Outline: (§1)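 Antagonism measured as a rightward shift of the agonist concentration–response curve for [35S]GTPγS binding in CHO cells expressing the cloned human receptor. Curves were run with and without one fixed concentration of test compound. Ke = [L]/(DR − 1), where [L] is the test compound concentration and DR is the ratio of agonist EC50 with versus without test compound.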

[2] = target: Delta-type opioid receptor (Homo sapiens) (UniProt P41143); test: Inhibition of DPDPE stimulated [35S]GTP-gamma-S binding to cloned human delta opioid receptor expressed in CHO cells; assay type: functional, cell-based; outline: as §1
Sequence of Delta-type opioid receptor (Homo sapiens) (P41143 whole entry): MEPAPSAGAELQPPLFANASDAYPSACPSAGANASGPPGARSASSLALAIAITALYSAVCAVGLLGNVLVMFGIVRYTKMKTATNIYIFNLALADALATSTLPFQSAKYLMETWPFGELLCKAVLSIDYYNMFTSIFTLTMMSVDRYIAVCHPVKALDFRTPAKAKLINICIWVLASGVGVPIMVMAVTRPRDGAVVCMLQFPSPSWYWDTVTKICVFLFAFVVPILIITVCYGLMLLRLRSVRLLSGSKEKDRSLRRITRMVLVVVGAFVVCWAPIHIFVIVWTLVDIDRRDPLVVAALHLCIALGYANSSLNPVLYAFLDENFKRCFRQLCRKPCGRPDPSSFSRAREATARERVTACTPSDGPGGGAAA

[3] = target: Kappa-type opioid receptor (Homo sapiens) (UniProt P41145); test: Inhibition of U69,593 stimulated [35S]GTP-gamma-S binding to cloned human kappa opioid receptor expressed in CHO cells; assay type: functional, cell-based; outline: as §1
Sequence of Kappa-type opioid receptor (Homo sapiens) (P41145 whole entry): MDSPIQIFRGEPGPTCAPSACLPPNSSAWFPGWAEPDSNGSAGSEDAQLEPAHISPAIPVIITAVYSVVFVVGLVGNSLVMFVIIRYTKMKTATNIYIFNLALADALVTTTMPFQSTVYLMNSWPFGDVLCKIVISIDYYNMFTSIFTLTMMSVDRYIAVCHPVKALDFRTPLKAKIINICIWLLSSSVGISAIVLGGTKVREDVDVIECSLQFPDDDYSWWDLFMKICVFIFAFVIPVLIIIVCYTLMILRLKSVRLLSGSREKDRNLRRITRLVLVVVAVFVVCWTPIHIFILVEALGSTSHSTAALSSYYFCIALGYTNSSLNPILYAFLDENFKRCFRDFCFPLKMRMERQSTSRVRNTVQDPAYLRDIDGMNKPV

[4] = target: Opioid receptors; mu & kappa (Homo sapiens) (UniProt P41145+P35372); test: Selectivity for human kappa opioid receptor over human mu opioid receptor; assay type: protein assay
Sequence of Opioid receptors; mu & kappa (Homo sapiens) (P35372 whole entry, looked up): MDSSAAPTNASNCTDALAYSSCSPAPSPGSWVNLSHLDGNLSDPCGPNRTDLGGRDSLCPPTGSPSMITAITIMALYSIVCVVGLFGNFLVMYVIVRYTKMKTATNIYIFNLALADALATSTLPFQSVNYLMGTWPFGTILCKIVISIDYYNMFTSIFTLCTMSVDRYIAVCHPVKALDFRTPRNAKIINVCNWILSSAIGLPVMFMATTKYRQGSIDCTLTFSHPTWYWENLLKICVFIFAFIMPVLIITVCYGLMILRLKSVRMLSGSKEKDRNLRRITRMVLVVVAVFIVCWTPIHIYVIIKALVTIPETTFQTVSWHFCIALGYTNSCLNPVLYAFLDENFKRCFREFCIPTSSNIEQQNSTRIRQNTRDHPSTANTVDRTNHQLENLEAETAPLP
Sequence of Opioid receptors; mu & kappa (Homo sapiens) (P41145 whole entry, looked up): as the sequence (P41145 whole entry) above

[5] = target: Opioid receptors; delta & kappa (Homo sapiens) (UniProt P41145+P41143); test: Selectivity for human kappa opioid receptor over human delta opioid receptor; assay type: protein assay
Sequence of Opioid receptors; delta & kappa (Homo sapiens) (P41143 whole entry, looked up): as the sequence (P41143 whole entry) above
Sequence of Opioid receptors; delta & kappa (Homo sapiens) (P41145 whole entry, looked up): as the sequence (P41145 whole entry) above

Sequence of Mu-type opioid receptor (Homo sapiens) (P35372 whole entry): as the sequence (P35372 whole entry, looked up) above

SMILES	Ke [1] [nM]	Ke [2] [nM]	Ke [3] [nM]	Ratio Ke [4]	Ratio Ke [5]
CC1CN(CCCc2ccccc2)C2C[C@H](NC(=O)CCN3CCN(C)CC3)CC1(c1cccc(O)c1)C2 (stereo partly specified)	82	186	0.87	94	214
COc1cc2c(cc1OC)CN(CCC(=O)N[C@H]1CC3CC(c4cccc(O)c4)(C1)C(C)CN3CCCc1ccccc1)CC2 (single isomer, unassigned; (-))	218	40	0.54	404	74
CC1CN(CCCc2ccccc2)C2C[C@H](NC(=O)CCN3CCOCC3)CC1(c1cccc(O)c1)C2 (stereo partly specified)	259	77	2.2	118	35
CC1CCN(CCC(=O)N[C@H]2CC3CC(c4cccc(O)c4)(C2)C(C)CN3CCCc2ccccc2)CC1 (stereo partly specified)	176	313	0.47	374	666
CC1CN(CCCc2ccccc2)C2C[C@H](NC(=O)CCN3CCc4c(O)cccc4C3)CC1(c1cccc(O)c1)C2 (stereo partly specified)	4.6	25	0.07	66	357
CCCCCCN1CC(C)C2(c3cccc(O)c3)CC1C[C@H](NC(=O)CCN1CCc3ccccc3C1)C2 (stereo partly specified)	103	145	0.2	515	725
CC1CN(CCCc2ccccc2)C2C[C@H](NC(=O)CCN3CCCCC3)CC1(c1cccc(O)c1)C2 (stereo partly specified)	42	33	0.24	175	138
CC(C)[C@@H](CN1CC[C@@](C)(c2cccc(O)c2)[C@@H](C)C1)NC(=O)[C@H]1Cc2ccc(O)cc2CN1	–	–	0.02	–	–

The next lines start with the values.

Ke [1] [nM]	Ke [2] [nM]	Ke [3] [nM]	Ratio Ke [4]	Ratio Ke [5]	SMILES
26	32	0.3	87	107	CC1CN(CCCc2ccccc2)C2C[C@H](NC(=O)CCN3CCc4cc(O)ccc4C3)CC1(c1cccc(O)c1)C2 (stereo partly specified)
52	29	1.1	47	26	CC1CN(CCCc2ccsc2)C2C[C@H](NC(=O)CCN3CCc4ccccc4C3)CC1(c1cccc(O)c1)C2 (stereo partly specified)
28	35	0.28	100	125	COc1ccc2c(c1)CN(CCC(=O)N[C@H]1CC3CC(c4cccc(O)c4)(C1)C(C)CN3CCCc1ccccc1)CC2 (stereo partly specified)
52	62	0.09	578	689	CC1CN(CCCc2ccccc2)C2C[C@H](NC(=O)CCN3CCc4ccc(O)cc4C3)CC1(c1cccc(O)c1)C2 (stereo partly specified)
> 500	> 500	6.1	> 82	> 82	Cc1ccccc1CN1CC(C)C2(c3cccc(O)c3)CC1C[C@H](NC(=O)CCN1CCc3ccccc3C1)C2 (stereo partly specified)
48	13	0.09	533	144	CC1CN(CCCc2ccccc2)C2C[C@H](NC(=O)CCN3CCc4ccccc4C3)CC1(c1cccc(O)c1)C2 (stereo partly specified)
28	25	0.04	700	625	Cc1ccccc1CCN1CC(C)C2(c3cccc(O)c3)CC1C[C@H](NC(=O)CCN1CCc3ccccc3C1)C2 (stereo partly specified)
25	19	1.8	14	11	CC1CN(CCCc2cccs2)C2C[C@H](NC(=O)CCN3CCc4ccccc4C3)CC1(c1cccc(O)c1)C2 (stereo partly specified)
41	20	0.2	205	100	Cc1ccccc1CCCN1CC(C)C2(c3cccc(O)c3)CC1C[C@H](NC(=O)CCN1CCc3ccccc3C1)C2 (stereo partly specified)
35	52	0.32	109	163	CC1CN(CCCc2ccco2)C2C[C@H](NC(=O)CCN3CCc4ccccc4C3)CC1(c1cccc(O)c1)C2 (stereo partly specified)
261	42	0.12	2180	350	COc1ccc2c(c1)CCN(CCC(=O)N[C@H]1CC3CC(c4cccc(O)c4)(C1)C(C)CN3CCCc1ccccc1)C2 (stereo partly specified)
